This is a sample that favours compounds with a hit; in the whole collection about 2.6% have one here.
SKN-1 block: inhibitors of C. elegans SKN-1 | C. elegans VP596 Pgst-4::GFP/RFP ratio, acrylamide-induced, 24 h | inhibition, % at 21.8 µM | hit rate 0.49% among 360,000 | AID 624304;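 active means interference check ratio from 0.5 to 1.5 plus GFP to RFP signal ratio inhibition reaching or exceeding a fixed threshold, cut at about 30% in these data, passing the limit was not always enough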
Rin1-Abl PPI inh: inhibitors of human Rin1-Abl protein interaction | P00519+Q13671 | TR-FRET Rin1/Abl binding, biochemical | inhibition, % at 7.35 µM | hit rate 0.4% among 360,000; in the data active means inhibition above about 5%, passing the limit was not always enough
GRK2 aptamer HTS: inhibitors of human GRK2 displacing RNA aptamer; bead flow cytometry, FAM-aptamer displacement from GRK2; P25098; hit rate 0.59% among 330,000; AID 488847; inhibition of aptamer binding, % at 10 µM;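 active means inhibition of aptamer binding above 40%, roughly 3 SD of noise, on plates passing a quality check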;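 further: median bead fluorescence of bound FAM aptamer so fluorescent compounds give negative values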
T cell modulator: T cell immune modulation candidate | response (vesicle binding), % at 7 µM | hit rate 0.068% among 330,000 | 2C CD8+ T cell-vesicle binding, flow cytometry; active compounds read low;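 active means response, share of CD8 T cells binding vesicles, and their 90th percentile fluorescence all below set limits, cut at about 80% in these data, passing the limit was not always enough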;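 further: values below 100% mean blocked vesicle binding to the CD8+ T cells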
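Read-out – percent CD8+ FL2 mean versus row control · System – murine 2C transgenic CD8+ T lymphocytes · Times – 1.5 h cell–vesicle binding at 37 °C, then 20 min icy labelling · Control set – naked vesicles low, QL9 vesicles with vehicle high · Detection – cytometric PE anti-B7-1 and Alexa647 anti-CD8 signals after 1% paraformaldehyde fixation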
Rce1 inhib: yeast Ras-converting enzyme inhibition; AID 2563; yeast membranes, quenched prenylated peptide cleavage fluorescence; calls only; hit rate 0.27% among 290,000; Q03530;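 active means fall in fluorescence gain of 50% or more versus controls, with final raw signal at or below 3038400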;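 further: plate controls were neutral control wells for no effect and wells lacking membranes for full effect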
Myeloid diff MLP: promotes myeloid progenitor differentiation | ER-HoxA9 myeloid progenitors, lysozyme-GFP differentiation, flow cytometry | calls only at 10 µM | hit rate 1% among 360,000 | AID 624256;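 active means normalized GFP-positive differentiation at or above the plate's own cutoff, the solvent-only control mean plus 3 SD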;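 further: cells exposed to compound for four days before flow analysis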
GRK2 CP1: confirmation of human GRK2 inhibitors displacing RNA aptamer; hit rate 4% among 2,000; aptamer displacement, % at 10 µM; bead-bound GRK2, FAM-aptamer displacement, flow cytometry; shares compounds with GRK2 aptamer HTS;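 active means aptamer displacement above 40%, near three times the noise of non-fluorescent compounds, on plates passing quality checks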;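 further: negative values mostly reflect intrinsic compound fluorescence rather than true enhancement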
Aptamer quench SP: quenches fluorescent RNA aptamer, GRK2 hit artifact; shares compounds with GRK2 aptamer HTS; Carboxyfluorescein RNA aptamer on beads, flow cytometry quenching; active compounds read low; fluorescence response (% of DMSO), % at 10 µM; 2,000 tested, under 10 active; AID 504580;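 active means compounds that quench the bead-bound fluorescent RNA probe, cutting fluorescence to under half of the solvent control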;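 further: counterscreen run without GRK2 so only probe quenching by compound is measured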
GRK2 confirm 2: confirmation of human GRK2 inhibitors binding RNA aptamer site | bead-bound GRK2, FAM-aptamer displacement, flow cytometry | AID 504782 | 360 tested, under 10 active | inhibition of aptamer binding, % at 10 µM | shares compounds with GRK2 aptamer HTS;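 active means inhibition of aptamer binding above 40%, about triple the noise seen with nonglowing compounds, on plates passing quality control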;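 further: negative values mostly come from compounds that fluoresce themselves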
FAM quench SP: counter-screen for GRK2 binding hits: quenchers of fluorescent RNA aptamer; AID 588494; shares compounds with GRK2 aptamer HTS; 360 tested, under 10 active; carboxyfluorescein RNA aptamer beads, flow cytometry quenching; active compounds read low; fluorescence response vs DMSO, % at 10 µM;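 active means response vs DMSO under 50%, meaning signal dropped by over half, treated as fluorescence quencher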;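 further: labelled aptamer on streptavidin beads without GRK2 as a quench counter-screen; 100% = bead fluorescence of DMSO wells and lower means quenching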
Active calls of the source: *; i = inactive; u = inconclusive; x = no result given.

SMILES	SKN-1 block	Rin1-Abl PPI inh	GRK2 aptamer HTS	T cell modulator	Rce1 inhib	Myeloid diff MLP	GRK2 CP1	Aptamer quench SP	others
NC(=O)C1CCN(C(=O)c2ccc([N+](=O)[O-])cc2NC(=O)c2cccs2)CC1	-4.9	-1.2	0.0	152.8	i	u	x	x
CCCC1(C(=O)OCC)NC(c2ccc(N(C)C)cc2)C2C(=O)N(c3ccc(OCC)cc3)C(=O)C21 (centres undefined)	-20.6	3.1	0.0	392.3	i	i	x	x
Cc1c(C#N)c(O)n(C)c(=O)c1N=Nc1ccc(S(N)(=O)=O)cc1	16.8	-3.1	x	x	i	i	x	x
COc1ccc(CC(=O)NC2CC(C)(C)NC(C)(C)C2)cc1	-14.2	0.8	42.0*	281.3	i	i	-0.4	99.5
COc1ccccc1NC(=O)NCCCl	-1.7	3.1	60.0*	358.5	i	i	x	x	GRK2 confirm 2=-31.3;FAM quench SP=98.0
COc1cc(C2OCC3C(c4ccc(OC5OC(CO)C(O)C(O)C5O)c(OC)c4)OCC23)ccc1O (centres undefined)	16.8	9.2	0.0	339.0	i	i	0.5	98.2
NC(=O)N(CCC(=O)O)c1ccccc1	1.8	-1.7	78.0*	228.3	i	i	x	x	GRK2 confirm 2=29.2;FAM quench SP=99.0
CC12CC3CC(C)(C1)CC(Nc1nc(N4CCOCC4)nc4ccccc14)(C3)C2	13.6	-0.7	1.0	307.0	i	i	x	x
CCOc1cc(S(=O)(=O)N2CCN=C2Cc2ccccc2)ccc1F	1.6	0.9	44.0*	103.8	i	i	x	x	GRK2 confirm 2=-6.9;FAM quench SP=101.0
COC(=O)/N=C/c1c(NCc2ccccc2)nc2c(C)cccn2c1=O	7.1	-0.8	0.0	713.3	i	i	x	x
N#CCCN(C(=O)COC(=O)c1cc(=O)[nH]c2ccccc12)c1ccccc1	-2.8	-0.9	45.0*	245.3	x	i	-0.5	101.0
COc1ccc(Oc2cc(F)nc(N)n2)cc1	6.4	0.5	0.0	198.8	i	i	x	x
Cc1onc(-c2ccccc2)c1C(=O)NCC1CCCO1 (centres undefined)	21.2	0.0	91.0*	325.8	i	i	-2.0	98.8
O=C(COC(=O)CSc1ccc(F)cc1)NCc1ccco1	-13.1	1.6	4.0	541.0	x	i	x	x
O=C(Nc1ccccc1)N1CCCN(Cc2ccccc2F)C1	5.9	0.1	99.0*	459.1	i	i	0.6	91.5
Cc1cccc(NC(=O)CSc2c3c(nc4ccccc24)CCC3)n1	-0.9	-2.8	0.0	263.6	i	i	x	x	GRK2 confirm 2=17.9;FAM quench SP=98.0
COc1ccc(CCN(C)C(=O)CNC(=O)c2ccc3c(c2)OCO3)cc1OC	-0.1	-3.2	1.0	125.5	i	i	x	x
Cc1cc(C)c(S(=O)(=O)Nc2nnc(C3CCCCC3)s2)c(C)c1	21.2	-0.5	0.0	0.0	i	i	x	x
COc1ccc(NC(=O)Nc2ccccc2OC)cc1	-4.0	-2.2	2.0	129.2	i	i	x	x
Cc1ccc(SCc2cc(-c3ccc(Cl)cc3)on2)cc1	-14.9	-1.9	0.0	164.0	i	i	x	x
CSc1ccccc1NC(=O)N1CCCC(C(=O)c2ccc3c(c2)OCO3)C1 (centres undefined)	4.3	-1.1	95.0*	176.7	i	i	-1.0	95.7
CCOC(=O)c1sc(NC(=O)CCN2C(=O)C3CCCCC3C2=O)cc1C (centres undefined)	-6.9	-0.2	1.0	534.9	x	i	x	x
O=C(NCCCl)Nc1ccccc1OCCOc1ccccc1NC(=O)NCCCl	19.2	0.8	0.0	214.0	i	i	x	x
O=C1C=C(O)CC(c2ccco2)C1 (centres undefined)	-1.1	-0.8	91.0*	482.0	x	i	5.6	102.2
Nc1ccc2cccc(O)c2c1	5.4	-1.5	x	x	x	i	x	x
SMILES	SKN-1 block	Rin1-Abl PPI inh	GRK2 aptamer HTS	T cell modulator	Rce1 inhib	Myeloid diff MLP	GRK2 CP1	Aptamer quench SP	others
CCOc1ccc(NC(=O)c2ccc(N3CC4CC(C3)c3cccc(=O)n3C4)c(N)c2)cc1 (centres undefined)	21.5	-1.2	93.0*	106.0	i	i	-0.5	100.1
COc1ccc(C(=O)Nc2ccc(Nc3ccccc3)cc2)cc1OC	-5.8	0.1	86.0*	176.3	i	i	0.1	101.4
COc1cc2ccccc2cc1C(=O)N(CCN(C)C)c1nc2c(OC)ccc(OC)c2s1	0.4	-4.5	0.0	161.4	i	u	x	x
Cc1cc(C)n2cc(CSc3ccc(Br)cc3)nc2n1	-1.8	-3.0	0.0	217.5	i	i	x	x
CCc1nnc(NC(=O)CSc2nnc(-c3ccc(O)cc3)n2C)s1	-12.4	-1.2	37.0	321.7	i	i	-4.6	101.7
CCCNS(=O)(=O)c1ccc(CCC(=O)N2CCOCC2)cc1	-5.9	-2.5	61.0*	265.3	i	i	-13.4	96.2
CCOC(=O)C1CCC(C(=O)OCC)N1c1ccc(C=O)cc1 (centres undefined)	32.1	1.9	x	x	x	i	x	x
O=C(NN1C(=O)c2ccccc2NC1c1ccoc1)c1ccccc1 (centres undefined)	0.3	4.8	0.0	325.3	i	i	x	x
C/C(=N\Nc1nc2ccccc2[nH]1)c1ccc(N2CCOCC2)cc1	-1.1	-6.7	52.0*	182.5	i	i	-0.4	100.7
NC(=O)c1sc2cc(C(F)(F)F)cnc2c1-c1cccs1	3.3	-3.8	2.0	257.7	i	i	x	x
Cc1ccc2[nH]c3c(=O)n(CC(=O)NCCCN4CCN(c5ccc(F)cc5)CC4)ncc3c2c1	2.8	0.4	45.0*	315.5	i	i	23.6	97.7
Cn1cc(C(=O)OCC2CCN(CCNS(C)(=O)=O)CC2)c2ccccc21	-0.3	-0.3	0.0	687.6	i	i	0.5	96.3
COCCNC(=O)c1ccccc1N(Cc1ccccc1)S(=O)(=O)c1ccccc1	-5.9	3.3	1.0	445.5	i	i	x	x
C#CCOCCOCCOCCNc1nc(OC)nc(N2CCN(C(=O)[C@H](CCC(=O)O)n3cc(C(N)CO)nn3)CC2)n1 (some centres undefined)	-10.0	-0.9	0.0	344.7	x	i	x	x

High-throughput results deposited in PubChem by several laboratories.
